T cruzi growth – inhibitors of T. cruzi proliferation; hit rate 5.9% among 77,000; T. cruzi beta-gal in NIH3T3, GalScreen luminescence, 90 h; inhibition, % at 8.34 µM;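 active = mean inhibition above about 93%, with at least 55% of replicates each passing it, limit read from the data, passing the limit was not always enough; inconclusive = only one of those two conditions holds; inactive = neither condition holds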
IDH1 R132H inh – blocks human IDH1 R132H reductase activity | diaphorase/resazurin fluorescence, 60 min | inhibition, % at 10 µM | hit rate 0.18% among 70,000; in the data active = inhibition above about 34%; inconclusive = no clear call, values can overlap the other calls; inactive = below about 11%
KDM4C inh – inhibitors of human demethylase GASC-1 KDM4C; GST-KDM4C 2-372, H3K9me3 peptide, LANCE TR-FRET; inhibition, % at 12.5 µM; hit rate 0.15% among 96,000; AID 720574;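 active = mean replicate inhibition above about 25%, with at least 55% of replicates also reaching it, limit read from the data, passing the limit was not always enough; inconclusive = only one of those two conditions met; inactive = neither condition met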
Target sequence (Q9H3R0 2-372 limits assumed): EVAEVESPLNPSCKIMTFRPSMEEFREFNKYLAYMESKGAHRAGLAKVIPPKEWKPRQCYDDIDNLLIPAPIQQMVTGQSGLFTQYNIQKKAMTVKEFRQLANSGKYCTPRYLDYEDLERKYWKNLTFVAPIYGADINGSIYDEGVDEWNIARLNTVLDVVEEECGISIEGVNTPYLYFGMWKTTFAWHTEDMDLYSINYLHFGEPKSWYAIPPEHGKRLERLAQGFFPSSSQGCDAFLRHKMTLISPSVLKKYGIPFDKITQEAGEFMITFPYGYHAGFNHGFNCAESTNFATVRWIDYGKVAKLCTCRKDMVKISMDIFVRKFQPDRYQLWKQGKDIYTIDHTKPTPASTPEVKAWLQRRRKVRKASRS
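reagent = H3K9me3 peptide substrate, Fe(II), 2-oxoglutarate | system = GST-tagged GASC-1 (JMJD2C) catalytic fragment, aa 2-372 | amount = enzyme final amount 10 nM | read-out = Fall in 671/618 emission ratio as inhibition | medium = HEPES buffer, pH 7.5, plus ascorbate | schedule = 30 min reaction, 60 min detection, RT | measured by = LANCE TR-FRET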
Pf Dd2 inh – P. falciparum Dd2 growth inhibition; SYBR Green, 72 h; stronger effect = lower value; activity change, % at 10 µM; hit rate 2.3% among 94,000; in the data active = activity change below about -80%; inconclusive = no clear call, values can overlap the other calls
Hits are given with their value; - = inactive; ? = inconclusive; . = no result given. Shown are actives, neighbours in structure and some others; about 5.8% of the full set was active somewhere.

SMILES	T cruzi growth	IDH1 R132H inh	KDM4C inh	Pf Dd2 inh
COc1ccc2c3c(n(C)c2c1)[C@H](CO)N(Cc1ccc(F)cc1)CC31CCN(CC2CC2)CC1	.	.	-	-84
CCS(=O)(=O)Nc1ccc2c(c1)C(=O)N(C)[C@@H]1CC[C@H](CC(=O)Nc3ccccc3)O[C@H]1CO2	-	.	-	-
C[C@@H]1CN([C@H](C)CO)C(=O)Cc2cc(NC(=O)Cc3ccccc3)ccc2O[C@@H]1CN(C)Cc1ccc(C(=O)Nc2ccccc2N)cc1	.	-	-	-84.8
C[C@H]1CCCCO[C@H](CN(C)C(=O)CCCN(C)C)[C@@H](C)CN([C@@H](C)CO)C(=O)c2cc(N(C)C)ccc2O1	-	-	-	-
COc1ccc(C#Cc2cnc3c(c2)C(=O)N([C@H](C)CO)C[C@@H](C)[C@@H](CN(C)C(=O)c2ccccc2F)O3)cc1	-	-	-	-
CO[C@@H]1CN(C)C(=O)c2ccc(NC(=O)c3nc4ccccc4s3)cc2OC[C@H](C)N(Cc2cccnc2)C[C@@H]1C	-	.	-	-82.7
CCCC#Cc1cnc2c(c1)C(=O)N([C@@H](C)CO)C[C@H](C)[C@@H](CN(C)C(=O)Cc1ccncc1)O2	-	51	-	-
COc1ccc2c3c(n(C)c2c1)[C@H](CO)NCC31CCN(CC2CCCC2)CC1	.	.	-	-86
COc1ccc2c3c(n(C)c2c1)[C@@H](CO)N(CC1CCCCC1)CC31CCN(Cc2nccs2)CC1	.	.	-	-90
C[C@@H]1CN([C@H](C)CO)C(=O)c2cccc(NS(=O)(=O)c3cn(C)cn3)c2O[C@@H]1CN(C)Cc1ccc(Cl)c(Cl)c1	-	-	-	-
C[C@@H]1CCCCO[C@H](CN(C)C(=O)Nc2ccc(C(F)(F)F)cc2)[C@H](C)CN([C@@H](C)CO)C(=O)c2cc(NS(=O)(=O)c3ccc(F)cc3)ccc2O1	-	-	-	-
CO[C@H]1CN(C)C(=O)c2cc(NC(=O)Nc3cccc(F)c3)ccc2OC[C@@H](C)N(C(=O)C2CC2)C[C@@H]1C	-	.	-	-
CO[C@@H]1CN(C)C(=O)c2ccc(NC(=O)Nc3c(C)noc3C)cc2OC[C@H](C)N(C)C[C@@H]1C	-	-	51.3	-
C[C@H]1CN([C@@H](C)CO)S(=O)(=O)c2ccc(C#Cc3ccccc3F)cc2O[C@@H]1CN(C)C(=O)Cc1cccnc1	-	-	-	-
O=S(=O)(c1ccccc1)N1CCCCN2[C@H](CO)[C@@H](c3ccc(C#Cc4ccccc4)cc3)[C@@H]2C1	-	.	.	-
C[C@@H]1CCCCO[C@@H](CN(C)S(=O)(=O)c2ccc(F)cc2)[C@H](C)CN([C@H](C)CO)C(=O)c2cc(NS(=O)(=O)c3ccc(Cl)cc3)ccc2O1	-	.	-	-
C[C@@H]1CN([C@H](C)CO)C(=O)c2cc(C#Cc3ccccc3F)cnc2O[C@H]1CN(C)C(=O)c1ccc2c(c1)OCO2	-	-	-	-86.3
COc1ccccc1-c1ccc2c(c1)O[C@H](CN(C)S(=O)(=O)c1ccc(F)cc1)[C@@H](C)CN([C@H](C)CO)S2(=O)=O	-	-	-	-
O=S(=O)(N[C@@H]1CC[C@H](CCn2cc(-c3ccc(F)cc3)nn2)O[C@H]1CO)c1ccccc1F	-	-	-	-
C[C@H]1CN([C@@H](C)CO)C(=O)c2cccc(NC(=O)CCCCCC(=O)Nc3ccccc3N)c2O[C@@H]1CN(C)S(=O)(=O)c1ccccc1	.	.	-	-
CCC(=O)Nc1ccc2c(c1)OC[C@@H](C)N(C(=O)CC)C[C@@H](C)[C@H](OC)CN(C)C2=O	-	-	-	.
COc1ccc2c3c([nH]c2c1)[C@H](CO)N(C(=O)Nc1ccc(F)cc1)CC31CCN(C(=O)Nc2ccc3c(c2)OCO3)CC1	.	.	-	-85.6
Cc1ccc(S(=O)(=O)N(C)C[C@@H]2OCc3ccccc3-c3c(n(C)c4ccccc34)C(=O)N([C@H](C)CO)C[C@H]2C)cc1	-	-	-	-82
C[C@H](CO)N1C[C@H](C)[C@H](CN(C)S(=O)(=O)c2ccccc2)Oc2ncc(C#Cc3cccc(F)c3)cc2C1=O	-	-	-	-
Cc1ccc(S(=O)(=O)Nc2ccc3c(c2)C(=O)N([C@@H](C)CO)C[C@@H](C)[C@H](CN(C)C)OCCCC[C@H](C)O3)cc1	-	.	-	-
SMILES	T cruzi growth	IDH1 R132H inh	KDM4C inh	Pf Dd2 inh
O=C(C[C@H]1CC[C@@H]2[C@H](COC[C@@H](O)CN2C(=O)Nc2ccc3c(c2)OCO3)O1)N1CCN(c2ccccc2)CC1	.	.	-	-88
COc1ccc2c3c(n(C)c2c1)[C@H](CO)N(Cc1ccccc1F)CC31CCN(CC2CC2)CC1	.	.	-	-90
C[C@@H]1CN([C@@H](C)CO)C(=O)c2cc(NC(=O)Nc3cccc4ccccc34)ccc2O[C@@H](C)CCCCO[C@@H]1CN(C)Cc1ccncc1	-	.	-	-
COc1cccc(NC(=O)N(C)C[C@@H]2Oc3cc(C#Cc4ccccc4)ccc3S(=O)(=O)N([C@@H](C)CO)C[C@H]2C)c1	125	.	-	-
C[C@@H]1CCCCO[C@H](CN(C)C(=O)NC2CCCCC2)[C@H](C)CN([C@H](C)CO)C(=O)c2cc(NS(=O)(=O)c3ccc(F)cc3)ccc2O1	-	.	-	-
C[C@@H]1CN([C@@H](C)CO)C(=O)c2cccc(NC(=O)NC3CCCCC3)c2O[C@@H]1CN(C)Cc1ccc(C(=O)Nc2ccccc2N)cc1	-	.	-	-90
CC(C)NC(=O)Nc1ccc2c(c1)C(=O)N([C@@H](C)CO)C[C@@H](C)[C@@H](CN(C)C(=O)Nc1ccc(C(F)(F)F)cc1)OCCCC[C@@H](C)O2	-	-	-	-
COc1ccc2c3c(n(C)c2c1)[C@@H](CO)N(C(=O)C1CCC1)CC31CCN(C(=O)Nc2cccc(F)c2)CC1	.	.	-	-85.8
CC(C)NC(=O)Nc1ccc2c(c1)C(=O)N(C)[C@H]1CC[C@H](CC(=O)Nc3ccccc3)O[C@H]1CO2	-	.	-	-97.8
C[C@H]1CN([C@@H](C)CO)C(=O)c2ccccc2-c2ccccc2CO[C@H]1CN(C)Cc1ccc(C(F)(F)F)cc1	.	.	-	-92
CO[C@@H]1CN(C)C(=O)c2ccc(NC(=O)Nc3cccc(F)c3)cc2OC[C@@H](C)N(C(=O)C2CC2)C[C@@H]1C	-	-	-	.
N#Cc1ccc(-c2ccc3c(c2)[C@H]2[C@H](CCN2C(=O)C2CCCC2)[C@H](CO)N3)cc1	.	.	.	-85.8
O=C(C[C@H]1CC[C@H]2[C@@H](COC[C@@H](O)CN2Cc2ccc3c(c2)OCO3)O1)Nc1ccccc1	-	.	-	-
Cc1ccc(S(=O)(=O)Nc2ccc3c(c2)C(=O)N([C@@H](C)CO)C[C@H](C)[C@H](CN(C)C(=O)Nc2cccc4ccccc24)OCCCC[C@@H](C)O3)cc1	-	.	-	?
Cc1ccc(S(=O)(=O)N(C)C[C@H]2OCCCC[C@H](C)Oc3ccc(NC(=O)Nc4ccc5c(c4)OCO5)cc3C(=O)N([C@@H](C)CO)C[C@H]2C)cc1	-	-	-	-82
COCC(=O)N1CC2(C1)CN(Cc1cc(F)ccc1F)[C@H](CO)c1[nH]c3cc(OC)ccc3c12	.	.	-	-87
C[C@@H]1CN([C@H](C)CO)C(=O)c2cc(C3=CCCC3)cnc2O[C@@H]1CN(C)Cc1ccc(C(=O)O)cc1	-	.	-	-
O=C(NCC1CC1)[C@@H]1[C@@H](CO)[C@@H]2Cn3c(ccc(-c4cncnc4)c3=O)[C@@H]2N1C(=O)NC1CCCC1	-	.	-	.
CCC(=O)N1CCC2(CC1)CN(S(=O)(=O)c1ccccc1)[C@@H](CO)c1[nH]c3cc(OC)ccc3c12	.	.	-	-92

From PubChem BioAssay
